Experimental data of several laboratories.
Lines come from different studies, so protocols differ.
Effect on: cell growth or viability

`C[C@H]1Oc2cc(cnc2N)-c2c(nn(C)c2C#N)CN(C)C(=O)c2ccc(F)cc21` has an IC50 of greater than 10000 nM (HD-MB03; 7 days).
For `CC(=O)OC[C@H]1O[C@@H]([S-])[C@H](OC(C)=O)[C@@H](OC(C)=O)[C@@H]1OC(C)=O.CCP(CC)CC.[Au+]`, the Kb was 100 nM (KB 3-1; WST-1).
The IC50 of `CC(=NN=c1[nH]c(C)cs1)c1c(O)c2ccccc2oc1=O` is reported as greater than 100000 nM (human Skin fibroblast; MTT; 48 h).
The IC50 of `CC(C)C[C@H](NC(=O)[C@H](Cc1ccccc1)NC(=O)c1cnccn1)B(O)O` is reported as 22 nM (NCI-H1563; ATP luminescence).
For `CCCCCCCCCC(=O)N[C@@H](Cc1c[nH]c2ccccc12)C(=O)N[C@H](CC(N)=O)C(=O)N[C@@H](CC(=O)O)C(=O)N[C@@H]1C(=O)NCC(=O)N[C@@H](CCCN)C(=O)N[C@@H](CC(=O)O)C(=O)N[C@H](C)C(=O)N[C@@H](CC(=O)O)C(=O)NCC(=O)N[C@H](CO)C(=O)N[C@@H]([C@H](C)CC(=O)O)C(=O)N[C@@H](CC(=O)c2ccccc2N)C(=O)O[C@@H]1C`, the Kb was greater than 64000 nM (KB 3-1; WST-1).
`CC[C@]1(O)C[C@H]2CN(CCc3c([nH]c4ccccc34)[C@@](C(=O)OC)(c3cc4c(cc3OC)N(C=O)[C@H]3[C@@](O)(C(=O)OC)[C@H](OC(C)=O)[C@]5(CC)C=CCN6CC[C@]43[C@@H]65)C2)C1` has an IC50 of 11.2 nM (MB002; 7 days).
The GI50 of `CO[C@]1(C(=O)N[C@@H](C)c2ccc(-n3cc(F)cn3)nc2)CC[C@H](c2nc(C)cc(Nc3cc(C)[nH]n3)n2)CC1` is reported as greater than 10000 nM (BT-474; ATP luminescence; 72 h).
With `CCOc1cc(C(C)(C)C)ccc1C1=N[C@@](C)(c2ccc(Cl)cc2)[C@@](C)(c2ccc(Cl)cc2)N1C(=O)N1CCN(CCCS(C)(=O)=O)CC1` the IC50 was 99.4 nM (MB002; 7 days).
The GI50 of `O=C(NO)c1ccc(CN(c2cnccn2)c2cnccn2)cc1` is reported as greater than 20000 nM (B16-F10).
The viability of `CC(=O)Nc1cccc(-n2c(=O)n(C3CC3)c(=O)c3c(Nc4ccc(I)cc4F)n(C)c(=O)c(C)c32)c1` is reported as 74.2% (Calu-6; resazurin; 6.25 nM; 72 h).
With `COc1cc(Nc2nccc(-c3cnn4nc(OC)ccc34)n2)cc(C(F)(F)F)c1` the IC50 was 190 nM (SK-ES1; ATP luminescence).
The IC50 of `CCC(=O)N1CCN(c2ccc(-n3c(=O)ccc4cnc5ccc(-c6cnc7ccccc7c6)cc5c43)cc2C(F)(F)F)CC1` is reported as 15.4 nM (MB002; 7 days).
